The structures appear in SMILES notation.

Our source for the Activity and Ki values is ChEMBL document CHEMBL1140064, “Anxiolytic-like effects of N,N-dialkyl-2-phenylindol-3-ylglyoxylamides by modulation of translocator protein promoting neurosteroid biosynthesis” (J Med Chem, 2008).

In test [1] the test system is C6. The test is described as follows: Induction of pregnenolone biosynthesis in rat C6 cells assessed as increase in pregnenolone level at 40 uM after 2 hrs by ELISA relative to control. The test is classed as functional. The essentials: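 Rat C6 glioma cells grown in DMEM with 10% FBS, 2 mM L-glutamine, penicillin/streptomycin, seeded ~10 000 cells/well. Exposed to compound at 40 µM for 2 h at 37 °C, with DMSO/ethanol ≤0.5% (v/v) kept constant. Pregnenolone secreted into the medium measured by competitive ELISA; mean ± SEM of at least three determinations.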
Background: ELISA stands for enzyme-linked immunosorbent assay.

In test [2] the target is Translocator protein (Rattus norvegicus, UniProt P16257). In words: Displacement of [3H]PK11195 from translocator protein in rat kidney mitochondrial membrane. The test is classed as cell membranes. On the technique in general: Displacement assays read how much labelled ligand stays bound in the presence of the test substance.
Sequence of Translocator protein (P16257 whole entry, looked up): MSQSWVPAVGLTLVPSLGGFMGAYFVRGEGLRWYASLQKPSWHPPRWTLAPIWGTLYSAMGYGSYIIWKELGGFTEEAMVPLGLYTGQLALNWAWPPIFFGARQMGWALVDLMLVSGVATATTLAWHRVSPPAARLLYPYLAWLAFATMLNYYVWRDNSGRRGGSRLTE

For the compound `CCCN(CCC)C(=O)C(=O)c1c(-c2ccc(Cl)cc2)[nH]c2ccccc12`, the Activity in test [1] was determined as 40%.

Regarding `CCCCCCN(CCCCCC)C(=O)C(=O)c1c(-c2ccccc2)[nH]c2ccccc12`, in test [1], the Activity was found to be 30%.

`CCCCN(CCCC)C(=O)C(=O)c1c(-c2ccccc2)[nH]c2ccccc12`: in test [1], the Activity was 23%.

As for `CCN(Cc1ccccc1)C(=O)C(=O)c1c(-c2ccc(Cl)cc2)[nH]c2ccccc12`, the Activity in test [1] was determined as 136%. In addition, in test [2], the Ki – broadly, a dissociation constant, usually derived from enzyme kinetics or from competition with a known ligand – stood at 1.3 nM.

In the case of `CCCCCCN(CCCCCC)C(=O)C(=O)c1c(-c2ccccc2)[nH]c2c(C)cccc12`, the Activity in test [1] amounted to 63%. In test [2], this compound gave an inhibition constant (Ki) of 1.9 nM.

For the compound `CCN(Cc1ccccc1)C(=O)C(=O)c1c(-c2ccccc2)[nH]c2ccccc12`, the Activity in test [1] amounted to 20%. Moreover, in test [2], the Ki was 11 nM.

With `CCCCN(C)C(=O)C(=O)c1c(-c2ccccc2)[nH]c2ccc(Cl)cc12`, the Activity in test [1] is recorded as 70%. The same compound gave a Ki in test [2] of 3.9 nM.

For `CCCCCN(C)C(=O)C(=O)c1c(-c2ccccc2)[nH]c2ccc(Cl)cc12`, the Activity in test [1] was determined as 76%. For the same compound, the Ki in test [2] stood at 3.6 nM.

`CCCN(CCC)C(=O)C(=O)c1c(-c2ccccc2)[nH]c2c(Cl)cccc12`: the Activity in test [1] was found to be 0%. Moreover, in test [2], the Ki was found to be 14 nM.

With `CCCCN(CC)C(=O)C(=O)c1c(-c2ccccc2)[nH]c2ccc(Cl)cc12`, the Activity in test [1] turned out to be 72%. The same compound showed a Ki in test [2] of 1.8 nM.

As to `CCCCN(C)C(=O)C(=O)c1c(-c2ccc(Cl)cc2)[nH]c2ccc(Cl)cc12`, in test [1], the Activity is 67%. The same compound returned a Ki in test [2] of 0.15 nM.

As for `CCCCCCN(CCCCCC)C(=O)C(=O)c1c(-c2ccccc2)[nH]c2c(Cl)cccc12`, the Activity in test [1] is recorded as 0%. For the same compound, the inhibition constant (Ki) in test [2] amounted to 2.4 nM.

Regarding `CCCCN(CCCC)C(=O)C(=O)c1c(-c2ccccc2)[nH]c2c(C)cccc12`, in test [1], the Activity is 71%. The affinity in test [2] corresponds to a Ki of 6 nM.

The compound `CCN(Cc1ccccc1)C(=O)C(=O)c1c(-c2ccccc2)[nH]c2ccc(F)cc12` registered an inhibition constant Ki in test [2] of 1.33 nM.

With `CCN(Cc1ccccc1)C(=O)C(=O)c1c(-c2ccc(F)cc2)[nH]c2ccc(Cl)cc12`, the Activity in test [1] was determined as 0%. For the same compound, the inhibition constant (Ki) in test [2] came out at 4.01 nM.

Consider `CCN(Cc1ccccc1)C(=O)C(=O)c1c(-c2ccccc2)[nH]c2c(Cl)cccc12`, for which, in test [1], the Activity is 0%. The affinity in test [2] corresponds to a Ki of 5 nM.

`CCCN(CCC)C(=O)C(=O)c1c(-c2ccc(F)cc2)[nH]c2ccc(Cl)cc12`: the Activity in test [1] was determined as 42%. In test [2], this compound showed a Ki of 2.83 nM.

In the case of `CCCCN(CCCC)C(=O)C(=O)c1c(-c2ccc(F)cc2)[nH]c2ccc(Cl)cc12`, the Activity in test [1] worked out at 37%. Besides, the inhibitory constant (Ki) in test [2] turned out to be 3.05 nM.

With `CCN(Cc1ccccc1)C(=O)C(=O)c1c(-c2ccc(Cl)cc2)[nH]c2ccc(Cl)cc12`, in test [1], the Activity is reported as 171%.

On to `CCN(Cc1ccccc1)C(=O)C(=O)c1c(-c2ccc(C)cc2)[nH]c2ccccc12`, for which the Activity in test [1] was 86%. The compound further came in with a Ki in test [2] of 2.64 nM.

Turning to `CCN(Cc1ccccc1)C(=O)C(=O)c1c(-c2ccccc2)[nH]c2c(C)cccc12`, the Activity in test [1] was 0%. Besides, in test [2], the Ki is 2.3 nM.

In the case of `CCN(Cc1ccccc1)C(=O)C(=O)c1c(-c2ccccc2)[nH]c2ccc(Cl)cc12`, in test [1], the Activity is on record as 85%. The compound further had an inhibition constant (Ki) in test [2] of 4.6 nM.

For `CCCCN(C)C(=O)C(=O)c1c(-c2ccc(Cl)cc2)[nH]c2ccccc12`, in test [2], the affinity corresponds to a Ki of 11 nM.

As to `CCCCN(CC)C(=O)C(=O)c1c(-c2ccc(Cl)cc2)[nH]c2ccccc12`, the Activity in test [1] was found to be 32%. The compound also showed an inhibition constant Ki in test [2] of 3.6 nM.

`CCN(C)C(=O)C(=O)c1c(-c2ccc(Cl)cc2)[nH]c2ccc(Cl)cc12`: the Activity in test [1] was found to be 0%. In test [2], the affinity, expressed as Ki, was 9.54 nM.

In the case of `CCCCN(C)C(=O)C(=O)c1c(-c2ccccc2)[nH]c2ccccc12`, the Activity in test [1] came out at 32%. Affinity in test [2] was put at a Ki of 53.3 nM.

Compound `CCN(Cc1ccccc1)C(=O)C(=O)c1c(-c2ccc(C(F)(F)F)cc2)[nH]c2ccccc12` displayed an inhibition constant (Ki) in test [2] of 1 nM.

In the case of `CCCCN(CCCC)C(=O)C(=O)c1c(-c2ccccc2)[nH]c2c(Cl)cccc12`, the Activity in test [1] is reported as 0%. This compound showed a Ki in test [2] of 3.4 nM.

With `CCN(Cc1ccccc1)C(=O)C(=O)c1c(-c2ccc(F)cc2)[nH]c2ccccc12`, in test [1], the Activity is recorded as 96%. In addition, the affinity in test [2], expressed as Ki, was 1.68 nM.

Take `CCN(Cc1ccccc1)C(=O)C(=O)c1c(-c2ccccc2)[nH]c2ccc([N+](=O)[O-])cc12`: in test [1], the Activity is recorded as 0%. The Ki in test [2] is 18.3 nM.

For `CCCCN(CCCC)C(=O)C(=O)c1c(-c2ccc(F)cc2)[nH]c2ccc(F)cc12`, the Activity in test [1] was 91%. The Ki in test [2] was found to be 4.36 nM.

In the case of `CCCCCCN(CCCCCC)C(=O)C(=O)c1c(-c2ccc(F)cc2)[nH]c2ccc(F)cc12`, in test [1], the Activity came to 40%. In test [2], this compound displayed a Ki of 0.95 nM.

With `CCCCCCN(CCCCCC)C(=O)C(=O)c1c(-c2ccccc2)[nH]c2ccc(F)cc12`, the Activity in test [1] was determined as 36%. In addition, affinity in test [2] was put at a Ki of 0.37 nM.

On to `CCN(Cc1ccccc1)C(=O)C(=O)c1c(-c2ccccc2)[nH]c2ccc(OC)cc12`, for which the inhibition constant Ki in test [2] amounted to 69.5 nM.

Turning to `CCCCCN(C)C(=O)C(=O)c1c(-c2ccc(Cl)cc2)[nH]c2ccccc12`, in test [1], the Activity came to 65%. The same compound returned a Ki in test [2] of 3.4 nM.

As for `CCCN(CCC)C(=O)C(=O)c1c(-c2ccccc2)[nH]c2c(C)cccc12`, the Activity in test [1] came out at 129%. The inhibition constant Ki in test [2] amounted to 25 nM.

`CCN(C)C(=O)C(=O)c1c(-c2ccccc2)[nH]c2ccccc12` yielded an inhibition constant (Ki) in test [2] of 940 nM.

`CCN(Cc1ccccc1)C(=O)C(=O)c1c(-c2ccc(F)cc2)[nH]c2ccc(F)cc12` showed a Ki in test [2] of 1.67 nM.

With `CCCCN(CC)C(=O)C(=O)c1c(-c2ccc(Cl)cc2)[nH]c2ccc(Cl)cc12`, the Activity in test [1] is 11%. The affinity in test [2], expressed as Ki, was 0.36 nM.

In the case of `CCCCCN(C)C(=O)C(=O)c1c(-c2ccccc2)[nH]c2ccccc12`, the Activity in test [1] amounted to 36%. Further, the inhibitory constant (Ki) in test [2] came to 12.1 nM.

As to `CCN(Cc1ccccc1)C(=O)C(=O)c1c(-c2ccc([N+](=O)[O-])cc2)[nH]c2ccccc12`, the Activity in test [1] came out at 103%. The compound also registered a Ki in test [2] of 0.55 nM.

`CCCCCN(C)C(=O)C(=O)c1c(-c2ccc(Cl)cc2)[nH]c2ccc(Cl)cc12`: in test [1], the Activity came out at 31%. The compound also yielded a Ki in test [2] of 0.18 nM.

In the case of `CCCN(CCC)C(=O)C(=O)c1c(-c2ccc(F)cc2)[nH]c2ccc(F)cc12`, the Activity in test [1] was found to be 17%. The affinity in test [2], expressed as Ki, was 6.73 nM.

For the compound `CCCN(CCC)C(=O)C(=O)c1c(-c2ccc([N+](=O)[O-])cc2)[nH]c2ccccc12`, the Activity in test [1] is 70%. The inhibition constant Ki in test [2] came to 0.95 nM.

Take `CCCCN(CC)C(=O)C(=O)c1c(-c2ccccc2)[nH]c2ccccc12`: the Activity in test [1] amounted to 43%. Besides, the affinity in test [2], expressed as Ki, was 12.6 nM.

As to `CCCN(CCC)C(=O)C(=O)c1c(-c2ccccc2)[nH]c2ccc(Cl)cc12`, the Activity in test [1] turned out to be 10%.

As for `CCCN(CCC)C(=O)C(=O)c1c(-c2ccc(Cl)cc2)[nH]c2ccc(Cl)cc12`, the Activity in test [1] is listed as 49%.

As for `CCCN(CCC)C(=O)C(=O)c1c(-c2ccccc2)[nH]c2ccccc12`, the Activity in test [1] stood at 8%.

Regarding `CCC(C)N(C)C(=O)c1cc2ccccc2c(-c2ccccc2Cl)n1` (stereo not given) [PK-11195], the Activity in test [1] turned out to be 48%.

Take `CN1C(=O)CN=C(c2ccc(Cl)cc2)c2cc(Cl)ccc21` [RO-54864]: in test [1], the Activity is recorded as 41%.
